One block for each compound: values may come before it.
Assays:
Adenosine receptor A3 [1] = target: T1, Adenosine receptor A3 (Homo sapiens, UniProt P0DMS8); assay: Displacement of [3H]MRE3008-F20 from human Adenosine A3 receptor expressed in HEK cells; range 0.24-0.48; type: cell-based, HEK293
T1 sequence (P0DMS8 whole entry): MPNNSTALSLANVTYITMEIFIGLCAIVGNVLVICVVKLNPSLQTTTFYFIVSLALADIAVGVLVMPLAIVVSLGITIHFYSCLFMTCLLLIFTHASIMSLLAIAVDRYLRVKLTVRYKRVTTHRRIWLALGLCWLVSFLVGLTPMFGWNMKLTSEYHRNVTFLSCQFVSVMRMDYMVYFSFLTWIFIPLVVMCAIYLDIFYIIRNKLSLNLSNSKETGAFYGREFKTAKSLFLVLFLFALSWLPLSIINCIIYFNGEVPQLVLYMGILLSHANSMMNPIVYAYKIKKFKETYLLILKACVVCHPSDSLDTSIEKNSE

Adenosine receptor A2b [2] = target: T2, Adenosine receptor A2b (Homo sapiens, UniProt P29275); assay: Displacement of [3H]DPCPX from human Adenosine A2B receptor expressed in HEK293 cells; range 56-103; type: cell-based
T2 sequence (P29275 whole entry): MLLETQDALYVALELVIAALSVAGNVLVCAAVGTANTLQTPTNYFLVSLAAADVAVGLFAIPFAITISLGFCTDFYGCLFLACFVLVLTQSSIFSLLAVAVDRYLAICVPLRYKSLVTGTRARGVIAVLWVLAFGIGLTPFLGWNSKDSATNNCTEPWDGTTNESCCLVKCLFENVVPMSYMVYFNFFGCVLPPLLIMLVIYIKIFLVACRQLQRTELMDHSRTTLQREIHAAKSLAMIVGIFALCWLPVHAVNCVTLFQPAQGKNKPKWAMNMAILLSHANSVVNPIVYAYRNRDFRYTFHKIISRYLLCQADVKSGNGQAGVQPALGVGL
Procedure, shortened: (§1)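 Membranes from HEK-293 cells with human recombinant A2B receptor. Incubation 60 min at 25 °C in 50 mM Tris HCl, 10 mM MgCl2, 1 mM EDTA, 0.1 mM benzamidine, pH 7.4, with 2 IU/mL adenosine deaminase and 40 nM [3H]DPCPX. At least six to eight test concentrations. Nonspecific binding defined with NECA. n = 3-6.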

Adenosine receptor A1 [3] = target: T3, Adenosine receptor A1 (Homo sapiens, UniProt P30542); assay: Displacement of [3H]DPCPX from human Adenosine A1 receptor expressed in CHO cells; range 265-400; type: cell-based
T3 sequence (P30542 whole entry): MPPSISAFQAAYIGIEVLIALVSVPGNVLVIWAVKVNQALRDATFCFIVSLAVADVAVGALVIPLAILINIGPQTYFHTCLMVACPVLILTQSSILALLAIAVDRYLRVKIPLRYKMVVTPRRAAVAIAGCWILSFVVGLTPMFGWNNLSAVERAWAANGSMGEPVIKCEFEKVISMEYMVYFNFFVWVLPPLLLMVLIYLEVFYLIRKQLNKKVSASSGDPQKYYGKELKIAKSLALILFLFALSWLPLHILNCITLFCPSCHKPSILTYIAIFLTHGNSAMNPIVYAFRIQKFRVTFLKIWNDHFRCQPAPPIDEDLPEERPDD
Procedure, shortened: (§2)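 Human recombinant A1 receptor in CHO cell membranes, resuspended in 50 mM Tris HCl pH 7.4. Displacement run 120 min at 25 °C with 1 nM [3H]DPCPX, 50 µg protein per assay, and at least six to eight test concentrations. Nonspecific binding defined with CHA. Bound and free separated on glass-fiber filters; filter radioactivity counted. n = 3-6.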

[4] = target: Adenosine receptors; A1 & A3 (Homo sapiens) (UniProt P30542+P0DMS8); assay: Selectivity ratio (hA1/hA3); type: protein assay
[5] = target: Adenosine receptors; A2b & A3 (Homo sapiens) (UniProt P29275+P0DMS8); assay: Selectivity ratio (h2B/hA3); type: protein assay
Adenosine receptor A2a [6] = target: T4, Adenosine receptor A2a (Homo sapiens, UniProt P29274); assay: Displacement of [3H]SCH-58261 from human Adenosine A2A receptor expressed in HEK293 cells; range 123-162; type: cell-based
Adenosine receptor A1 [7] = target: T3, Adenosine receptor A1; assay: Displacement of [3H]DPCPX from human Adenosine A1 receptor expressed in CHO cells; range 738-961; type: cell-based; procedure, shortened: as §2
Adenosine receptor A2a [8] = target: T4, Adenosine receptor A2a; assay: Displacement of [3H]SCH-58,261 from human Adenosine A2A receptor expressed in HEK293 cells; range 543-820; type: cell-based
Adenosine receptor A2b [9] = target: T2, Adenosine receptor A2b; assay: Displacement of [3H]DPCPX from human Adenosine A2B receptor expressed in HEK293 cells; range 40-69; type: cell-based; procedure, shortened: as §1
Adenosine receptor A3 [10] = target: T1, Adenosine receptor A3; assay: Displacement of [3H]MRE3008-F20 from human Adenosine A3 receptor expressed in HEK cells; range 0.22-0.40; type: cell-based, HEK293
Adenosine receptor A2a [11] = target: T4, Adenosine receptor A2a; assay: Displacement of [3H]SCH-58261 from human Adenosine A2A receptor expressed in HEK293 cells; range 114-170; type: cell-based
Adenosine receptor A2b [12] = target: T2, Adenosine receptor A2b; assay: Displacement of [3H]DPCPX from human Adenosine A2B receptor expressed in HEK293 cells; […]; type: cell-based
Procedure, shortened: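 Competition binding on membranes of HEK-293 cells carrying recombinant human A2B receptor. Incubation 60 min at 25 °C in 50 mM Tris HCl pH 7.4 with 10 mM MgCl2, 1 mM EDTA, 0.1 mM benzamidine and 2 IU/mL adenosine deaminase. Radioligand 40 nM [3H]DPCPX, at least six to eight test concentrations. NECA defined nonspecific binding. Bound ligand separated on glass-fibre filters and counted; n = 3-6.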

Adenosine receptor A1 [13] = target: T3, Adenosine receptor A1; assay: Displacement of [3H]DPCPX from human Adenosine A1 receptor expressed in CHO cells; range 345-465; type: cell-based
Adenosine receptor A3 [14] = target: T1, Adenosine receptor A3; assay: Displacement of [3H]MRE3008-F20 binding at human Adenosine A3 receptor expressed in HEK cells; range 0.77-0.96; type: cell-based, HEK293
Adenosine receptor A1 [15] = target: T3, Adenosine receptor A1; assay: Displacement of [3H]DPCPX from human Adenosine A1 receptor expressed in CHO cells; range 275-386; type: cell-based; procedure, shortened: as §2
Adenosine receptor A3 [16] = target: T1, Adenosine receptor A3; assay: biochemical
Adenosine receptor A2a [17] = target: T4, Adenosine receptor A2a; assay: Displacement of [3H]SCH-58261 from human Adenosine A2A receptor expressed in HEK293 cells; range 33-48; type: cell-based
Adenosine receptor A2b [18] = target: T2, Adenosine receptor A2b; assay: Displacement of [3H]DPCPX from human Adenosine A2B receptor expressed in HEK293 cells; range 67-115; type: cell-based
Procedure, shortened: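 HEK-293 membranes expressing the human receptor were incubated 60 min at 25 °C. Six to eight test concentrations were used. Nonspecific binding was set with NECA. n = 3-6.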

Adenosine receptor A3 [19] = target: T1, Adenosine receptor A3; assay: Inhibition of IB-MECA agonist-mediated cAMP production in membranes of CHO cells expressing human Adenosine A3 receptor; type: functional, cell-based
Procedure, shortened: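 Human A3-CHO membranes (in 50 mM Tris HCl, 10 mM MgCl2, 1 mM EDTA, pH 7.4) were preincubated for 10 min at 37 °C with 5 µM GTP, 0.5 mM Ro 20-1724 and 2.0 IU/mL adenosine deaminase. IB-MECA (100 nM) or antagonist was then added with 1 mM ATP and forskolin for 10 min. The reaction was stopped by 2 min boiling. cAMP was measured by [3H]cAMP competitive protein binding using beef adrenal binding protein, 150 min at 4 °C.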

Adenosine receptor A3 [20] = target: T1, Adenosine receptor A3; assay: Displacement of […] from human Adenosine A3 receptor expressed in CHO cells; type: cell-based
Procedure, shortened: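 Membranes from CHO cells stably expressing human A3, in 50 mM Tris HCl, 10 mM MgCl2 (pH 7.4), 50 µg protein per tube, with 1 nM [3H]MRE3008-F20. Six to eight ligand concentrations were run in duplicate, 120 min at 4 °C. Nonspecific binding was taken with 1 µM MRE3008-F20. Bound ligand was collected on GF/B filters and counted; n = 3-6.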

Adenosine receptor A2b [21] = target: T2, Adenosine receptor A2b; assay: Displacement of [3H]DPCPX from human Adenosine A2B receptor expressed in HEK293 cells; type: cell-based; procedure, shortened: as §1
Adenosine receptor A2a [22] = target: T4, Adenosine receptor A2a; assay: Displacement of [3H]SCH-58261 from human Adenosine A2A receptor expressed in CHO cells; type: cell-based
Procedure, shortened: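 Membranes from CHO cells expressing the human receptor (50 µg protein) with [3H]SCH58261 and six to eight competitor concentrations. Incubated 60 min at 25 °C. Nonspecific binding was set with NECA.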

Adenosine receptor A1 [23] = target: T3, Adenosine receptor A1; assay: Displacement of [3H]DPCPX from human Adenosine A1 receptor expressed in CHO cells; type: cell-based; procedure, shortened: as §2

T4 sequence (P29274 whole entry): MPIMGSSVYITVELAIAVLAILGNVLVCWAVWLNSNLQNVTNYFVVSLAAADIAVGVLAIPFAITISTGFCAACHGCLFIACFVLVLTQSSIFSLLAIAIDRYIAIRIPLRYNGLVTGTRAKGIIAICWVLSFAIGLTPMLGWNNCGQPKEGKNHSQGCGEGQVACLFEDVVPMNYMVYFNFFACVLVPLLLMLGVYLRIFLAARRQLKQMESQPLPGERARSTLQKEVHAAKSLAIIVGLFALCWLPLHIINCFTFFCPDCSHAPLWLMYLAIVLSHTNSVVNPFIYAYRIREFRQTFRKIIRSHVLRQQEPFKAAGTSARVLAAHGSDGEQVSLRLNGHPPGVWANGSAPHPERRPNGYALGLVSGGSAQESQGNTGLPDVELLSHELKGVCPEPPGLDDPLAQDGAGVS

SMILES: CCCn1cc2c(nc(NC(=O)Nc3ccc(Cl)cc3)n3nc(-c4ccco4)nc23)n1
Ki (Adenosine receptor A3 [1]): 0.34 nM
Ki (Adenosine receptor A2b [2]): 76 nM
Ki (Adenosine receptor A1 [3]): 325 nM
Ratio [4]: 956
Ratio [5]: 224
Ki (Adenosine receptor A2a [6]): 140 nM

SMILES: CCCn1cc2c(nc(NC(=O)Nc3ccc4c(c3)OCO4)n3nc(-c4ccco4)nc23)n1
Ki (Adenosine receptor A1 [7]): 842 nM
Ki (Adenosine receptor A2a [8]): 667 nM
Ratio [4]: 2810
Ratio [5]: 177
Ki (Adenosine receptor A2b [9]): 53 nM
Ki (Adenosine receptor A3 [10]): 0.3 nM

SMILES: CCn1cc2c(nc(NC(=O)Nc3ccccc3)n3nc(-c4ccco4)nc23)n1
Ki (Adenosine receptor A1 [15]): 326 nM
Ratio [4]: 1810
Ki (Adenosine receptor A3 [16]): 0.18 nM
Ki (Adenosine receptor A2a [17]): 40 nM
Ratio [5]: 489
Ki (Adenosine receptor A2b [18]): 88 nM

Second part, the compound after the results:

Ki (Adenosine receptor A2a [11]): 140 nM
Ki (Adenosine receptor A2b [12]): 215 nM
Ki (Adenosine receptor A1 [13]): 400 nM
Ratio [4]: 465
Ratio [5]: 250
Ki (Adenosine receptor A3 [14]): 0.86 nM
SMILES: CCn1cc2c(nc(NC(=O)Nc3cccc(OC)c3)n3nc(-c4ccco4)nc23)n1

IC50 (Adenosine receptor A3 [19]): 6.4 nM
Ratio [4]: 867
Ki (Adenosine receptor A3 [20]): 0.81 nM
Ki (Adenosine receptor A2b [21]): 165 nM
Ratio [5]: 204
Ki (Adenosine receptor A2a [22]): 423 nM
Ki (Adenosine receptor A1 [23]): 702 nM
SMILES: Cn1cc2c(nc(NC(=O)Cc3ccccc3)n3nc(-c4ccco4)nc23)n1
